Assay results reported in ChEMBL document CHEMBL1124739, “Selective class III antiarrhythmic agents. 1 Bis(arylalkyl)amines” (J Med Chem, 1990).
Several values for one entry are separate records, joined by “and”; a condition that tells them apart may be missing. Equal entries are not always repeated.

Columns and labels:
[1] = organism: Cavia porcellus; test: The degree of cardiac depression produced by a concentration of 10 E-4 M was determined in guinea pig; assay type: functional
In short: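 Cardiac depression was measured at 10⁻⁴ M in the isolated guinea pig left atrial preparation and taken as an index of class I activity.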

[2] = organism: Cavia porcellus; test: Concentration required to prolong the effective refractory period (ERP) by 25% in isolated guinea pig left atria; assay type: functional
In short: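 Isolated guinea pig left atria were studied by the extrastimulus technique. The molar concentration raising ERP by 25% (ED25) was determined. Values are the mean of two similar determinations, ±4%.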

[3] = organism: Cavia porcellus; test: Action potential duration (APD50) repolarization in guinea pig right papillary muscle was determined at concentration 2 x 10E-5 M; assay type: functional, Muscle tissue
In short: (§1)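 Isolated guinea pig right papillary muscle exposed to the concentration given in each line. Action potential duration was read at 50% and 90% repolarization, and phase 0 maximum rate of depolarization (MRD) was also recorded. Values are means ± SD of 30 or 31 observations from three preparations, compared with control by t test.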

[4] = organism: Cavia porcellus; test: Maximum rate of depolarization (MRD) during phase 0 in guinea pig right papillary muscle was determined at concentration 2 x 10E-5 M; assay type: functional, Muscle tissue; in short: as §1
[5] = Distribution coefficient at pH 7.4; assay type: physicochemical; details: octanol/water
[6] = organism: Cavia porcellus; test: Maximum rate of depolarization (MRD) during phase 0 in guinea pig right papillary muscle was determined at concentration 10E-6 M; assay type: functional, Muscle tissue; in short: as §1
[7] = organism: Cavia porcellus; test: Maximum rate of depolarization (MRD) during phase 0 in guinea pig right papillary muscle was determined at concentration 5 x 10E-9 M; assay type: functional, Muscle tissue; in short: as §1
[8] = organism: Cavia porcellus; test: Action potential duration (APD90) repolarization in guinea pig right papillary muscle was determined at concentration 5 x 10E-9 M; assay type: functional, Muscle tissue; in short: as §1
[9] = organism: Cavia porcellus; test: Maximum rate of depolarization (MRD) during phase 0 in guinea pig right papillary muscle was determined at concentration 5 x 10E-8 M; assay type: functional, Muscle tissue; in short: as §1
[10] = organism: Cavia porcellus; test: Action potential duration (APD50) repolarization in guinea pig right papillary muscle was determined at concentration 10E-6 M; assay type: functional, Muscle tissue; in short: as §1
[11] = organism: Cavia porcellus; test: Action potential duration (APD90) repolarization in guinea pig right papillary muscle was determined at concentration 5 x 10E-8 M; assay type: functional, Muscle tissue; in short: as §1
[12] = organism: Cavia porcellus; test: Action potential duration (APD90) repolarization in guinea pig right papillary muscle was determined at concentration 10E-6 M; assay type: functional, Muscle tissue; in short: as §1
[13] = organism: Cavia porcellus; test: Action potential duration (APD50) repolarization in guinea pig right papillary muscle was determined at concentration 5 x 10E-9 M; assay type: functional, Muscle tissue; in short: as §1
[14] = Oral bioavailability in dog; assay type: ADME, organism-based, Canis lupus familiaris; details: in vivo
[15] = Oral bioavailability in man; assay type: ADME, organism-based; details: human, in vivo
[16] = organism: Cavia porcellus; test: Action potential duration (APD50) repolarization in guinea pig right papillary muscle was determined at concentration 5 x 10E-8 M; assay type: functional, Muscle tissue; in short: as §1

| Compound | Cardiac depression [1] [%] | ED25 [2] [µM] | other results |
| --- | --- | --- | --- |
| CN(CCOc1ccc(CC(N)=O)cc1)CCc1ccc(NS(C)(=O)=O)cc1 | 7 | 10 | – |
| COC(=O)c1ccc(OCCN(C)CCc2ccc(NS(C)(=O)=O)cc2)cc1 | 47 | 4.1 | – |
| CN(CCOc1ccc(C(N)=O)cc1)CCc1ccc(NS(C)(=O)=O)cc1 | 7 | 1.5 | – |
| CN(CCSc1ccc(NS(C)(=O)=O)cc1)CCc1ccc(NS(C)(=O)=O)cc1 | 21 | 0.3 | – |
| CN(CCCCc1ccc(NS(C)(=O)=O)cc1)CCc1ccc(NS(C)(=O)=O)cc1 | 32 | 67 | – |
| CN(CCOc1cccc(C(N)=O)c1)CCc1ccc(NS(C)(=O)=O)cc1 | 3 | 0.82 | – |
| CN(CCOC(c1ccccc1)c1ccc(NS(C)(=O)=O)cc1)CCc1ccc(NS(C)(=O)=O)cc1 (configuration not stated) | 35 | 12 | – |
| CN(CCOc1cccc(NS(C)(=O)=O)c1)CCc1ccc(NS(C)(=O)=O)cc1 | 9 | 3 | – |
| CN(CCCc1ccc(NS(C)(=O)=O)cc1)CCc1ccc(NS(C)(=O)=O)cc1 | 23 | 2.7 | – |
| CN(CCOc1ccc(S(N)(=O)=O)cc1)CCc1ccc(NS(C)(=O)=O)cc1 | 7 | 2.2 | – |
| CCN(CC)C(=O)c1ccc(OCCN(C)CCc2ccc(NS(C)(=O)=O)cc2)cc1 | 9 | 32 | – |
| CN(CCOc1ccc(NS(C)(=O)=O)cc1Cl)CCc1ccc(NS(C)(=O)=O)cc1 | 16 | 18 | – |
| CN(CCc1ccc(NS(C)(=O)=O)cc1)CCc1ccc(NS(C)(=O)=O)cc1 | 20 | 2 | – |
| Cc1ccc(NS(C)(=O)=O)c(OCCN(C)CCc2ccc(NS(C)(=O)=O)cc2)c1.Cl | 24 | 17 | – |
| CN(CCCCOc1ccc(NS(C)(=O)=O)cc1)CCc1ccc(NS(C)(=O)=O)cc1.Cl | 23 | 40 | – |
| Cc1ccc(OCCN(C)CCc2ccc(NS(C)(=O)=O)cc2)c(C(N)=O)c1.Cl | 22 | 1 | – |
| CNC(=O)Nc1ccc(OCCN(C)CCc2ccc(NS(C)(=O)=O)cc2)cc1.Cl | 0 | 70 | – |
| CN(CCOc1ccccc1NS(C)(=O)=O)CCc1ccc(NS(C)(=O)=O)cc1.Cl | 19 | 2.5 | – |
| CN(CCOc1ccc(C(F)(F)F)cc1)CCc1ccc(NS(C)(=O)=O)cc1.Cl | 30 | 90 | – |
| CNC(=O)c1ccc(OCCN(C)CCc2ccc(NS(C)(=O)=O)cc2)cc1.Cl | 5 | 1.5 | – |
| CN(CCCOc1ccc(NS(C)(=O)=O)cc1)CCc1ccc(NS(C)(=O)=O)cc1.Cl | 44 | 20 | – |
| CN(CCOc1ccc(C(=O)N2CCOCC2)cc1)CCc1ccc(NS(C)(=O)=O)cc1.Cl | 15 | 20 | – |
| CN(CCOc1ccc(NS(C)(=O)=O)cc1)CCc1ccc(NS(C)(=O)=O)cc1 [DOFETILIDE] | 0 | 0.13 | APD50 [3]: 209 ms; MRD [4]: 273 V s-1; logD [5]: 0.96; MRD [6]: 269 V s-1; MRD [7]: 261 V s-1; APD90 [8]: <209 ms and <273 ms; MRD [9]: 273 V s-1; APD50 [10]: 223 ms; APD90 [11]: 246 ms; APD90 [12]: 288 ms; APD50 [13]: 170 ms; bioavailability [14]: 72%; bioavailability [15]: 100%; APD50 [16]: 197 ms |
| CC(C)NCC(O)c1ccc(NS(C)(=O)=O)cc1 (configuration not stated) [SOTALOL] | 5 | 200 | – |
